Laboratory results from ChEMBL document CHEMBL3576808, “Phylum-specific regulation of resistomycin production in a Streptomyces sp. via microbial coculture” (J Nat Prod, 2015).
Activity calls are given as the source filed them.

Columns and labels:
Escherichia coli = experiment: Antimicrobial activity against Escherichia coli ATCC 25922 assessed as inhibition of microbial growth at 50 ug/ml; format: functional, organism-based
Outline: (§1)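 Single-dose growth-inhibition test at 50 μg/mL. Stock culture (50 μL) went into 10 mL tryptic soy broth and was shaken overnight at 37 °C; X. axonopodis was grown at 30 °C instead. OD was read at 625 nm and cells were adjusted to about 5 × 10^5 CFU per 100 μL well. Compound was added to a 100 μL final volume and plates were incubated overnight.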

Enterococcus faecalis = experiment: Antimicrobial activity against Enterococcus faecalis ATCC 29212 assessed as inhibition of microbial growth at 50 ug/ml; format: functional, organism-based
Xanthomonas axonopodis = experiment: Antimicrobial activity against Xanthomonas axonopodis ATCC 8718 assessed as inhibition of microbial growth at 50 ug/ml; format: functional, organism-based; outline: as §1
Yersinia pestis = experiment: Antimicrobial activity against Yersinia pestis A1122 assessed as inhibition of microbial growth at 50 ug/ml; format: functional, organism-based
[1] = system: Mycobacterium tuberculosis; experiment: Antimicrobial activity against Mycobacterium tuberculosis H37Rv assessed as inhibition of microbial growth at 50 ug/ml; format: functional, organism-based
[2] = system: Burkholderia vietnamiensis; experiment: Antimicrobial activity against Burkholderia vietnamiensis ATCC BAA-248 assessed as inhibition of microbial growth at 50 ug/ml; format: functional; outline: as §1
Firmicutes = experiment: Antimicrobial activity against Firmicutes K940; format: functional; details: Bacillota
Outline: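 Growth-inhibition assay against the inducing Actinobacteria (E906) and Firmicutes (K940) coculture isolates. Dose-response testing gave the MIC values. Bacteria were grown overnight in tryptic soy broth with shaking and read by OD at 625 nm. Wells were adjusted to about 5 × 10^5 CFU per 100 μL, compound was added to a 100 μL final volume, and plates were incubated overnight.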

Pseudomonas aeruginosa = experiment: Antimicrobial activity against Pseudomonas aeruginosa ATCC 27853 assessed as inhibition of microbial growth at 50 ug/ml; format: functional, organism-based; outline: as §1
[3] = Retention time of the compound by HPLC method; format: physicochemical
Brucella neotomae = experiment: Antimicrobial activity against Brucella neotomae ATCC 23459 assessed as inhibition of microbial growth at 50 ug/ml; format: functional; outline: as §1

Cc1cc(O)c2c3c4c(cc(O)c13)C(C)(C)C(=O)c1c(O)cc(O)c(c1-4)C2=O [HELIOMYCIN]
inactive: inhibition (Escherichia coli) | inhibition (Enterococcus faecalis) | inhibition (Xanthomonas axonopodis) | inhibition (Yersinia pestis) | inhibition [1] | inhibition [2] | inhibition (Pseudomonas aeruginosa) | inhibition (Brucella neotomae)
17.9 min: Retention_time [3]
0.25 µg/mL: MIC (Firmicutes)
